In general, Kd refers to the constant that tells how readily two partners part at equilibrium. A lower Kd goes with higher affinity.

We go through 5 compounds from article PMC2261226 (EMBO Reports, 2008).

In experiment [1] the target is AIRE–PHD1 wild type (UniProt O43918). As to the kind of experiment: other fluorescence titration.
Experiment [2] shares this target. Put plainly: ITC. On the technique in general: ITC needs no label: the signal is the heat of the interaction.
The test system of the next experiment is AIRE–PHD1. As to the kind of experiment: Histone pull-down after EDTA treatment. Particulars: 50 mM EDTA, overnight 4 °C prior to histone binding. The procedure, abridged:
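AIRE–PHD1 expressed as a glutathione-S-transferase (GST) fusion and incubated with whole histones. Bound H3 detected by western blot with anti-H3; GST-PHD protein visualised by Coomassie staining.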

Experiment [3] deals with AIRE–PHD1 WT (Homo sapiens, UniProt O43918). Put plainly: Tryptophan fluorescence titration, AIRE-PHD1 wild type. In kind it is binding.
The next experiment concerns the target T1, AIRE–PHD1 V301M (Homo sapiens, UniProt O43918, V301M).
T1 sequence (O43918 296-343 V301M limits assumed): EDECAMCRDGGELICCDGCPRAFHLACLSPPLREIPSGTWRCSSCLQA
As to the kind of experiment: Tryptophan fluorescence titration, AIRE-PHD1 V301M. It is filed as binding. The procedure, abridged: (§1)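 Tryptophan fluorescence spectroscopy titration of AIRE–PHD1 point mutants with histone H3 peptides: H3K4me0 for all; D297A also with H3K4me3. Dissociation constants were derived from the titrations. ND denotes binding too weak to quantify reliably.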

The next experiment concerns the target T2, AIRE–PHD1 C311Y (Homo sapiens, UniProt O43918, C311Y).
T2 sequence (O43918 296-343 C311Y limits assumed): T1 sequence (O43918 296-343 V301M limits assumed) with M6V, C16Y
Put plainly: Tryptophan fluorescence titration, AIRE-PHD1 C311Y. In kind it is binding. The procedure, abridged:
as §1

In experiment [4] the target is T3, AIRE–PHD1 D297A (Homo sapiens, UniProt O43918, D297A).
T3 sequence (O43918 290-349 D297A): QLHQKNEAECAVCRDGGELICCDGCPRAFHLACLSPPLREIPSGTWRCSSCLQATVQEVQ
As to the kind of experiment: Tryptophan fluorescence titration, AIRE-PHD1 D297A. It is filed as binding. The procedure, abridged:
as §1

Experiment [5] has as its target T4, AIRE–PHD1 D312A (Homo sapiens, UniProt O43918, D312A).
T4 sequence (O43918 296-343 D312A limits assumed): T1 sequence (O43918 296-343 V301M limits assumed) with M6V, D17A
As to the kind of experiment: Tryptophan fluorescence titration, AIRE-PHD1 D312A. It is filed as binding. The procedure, abridged:
as §1

In experiment [6] the target is T5, AIRE–PHD1 WT (Homo sapiens, UniProt O43918).
T5 sequence (O43918 293-349 limits assumed): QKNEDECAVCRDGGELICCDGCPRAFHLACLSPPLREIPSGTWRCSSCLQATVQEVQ
As to the kind of experiment: biochemical. In kind it is binding.

The target of experiment [7] is T3, AIRE–PHD1 D297A. Put plainly: Isothermal titration calorimetry, AIRE-PHD1 D297A. It is filed as binding.
Experiment [8] has as its target T4, AIRE–PHD1 D312A. As to the kind of experiment: Isothermal titration calorimetry, AIRE-PHD1 D312A. In kind it is binding. The procedure, abridged: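 ITC of H3K4me0 (histone H3, non-methylated K4) peptide binding to the AIRE–PHD1 D312A mutant. Sequential heat pulses were integrated, corrected for heat of dilution, and fit to a single-site binding model by nonlinear least squares to give N, Kd, ΔH and ΔS. ND denotes binding too weak to quantify reliably.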

The target in experiment [9] is AIRE–PHD1 wild type (UniProt O43918). As to the kind of experiment: NMR titration.

Residue numbers refer to the chain shown, from its start. Where only a bound is given, the exact number is not on record here.

“histone H3 N-terminal peptide H3K4me1 (NMR, fluorescence, ITC)”: the dissociation constant Kd worked out at 21.4 µM with AIRE–PHD1 wild type [1] and 55.6 µM in the experiment with AIRE–PHD1 wild type [2].
Take `O=C(O)CN(CCN(CC(=O)O)CC(=O)O)CC(=O)O` [EDTA]: the “effect on H3 binding, in words” value in the experiment on AIRE–PHD1 was “greatly reduced”.
On to `C[C@H](N)C(=O)N[C@@H](CCCNC(=N)N)C(=O)N[C@H](C(=O)N[C@@H](CCCCN)C(=O)N[C@@H](CCC(N)=O)C(=O)N[C@H](C(=O)N[C@@H](C)C(=O)N[C@@H](CCCNC(=N)N)C(=O)N[C@@H](CCCCN)C(=O)N[C@@H](CO)C(=O)O)[C@@H](C)O)[C@@H](C)O` [H3K4me0], for which the Kd on AIRE–PHD1 WT [3] is 4.7 ± 0.8 µM; on AIRE–PHD1 V301M, 6.8 ± 0.4 µM; at AIRE–PHD1 C311Y, more than 500 µM; on AIRE–PHD1 D297A [4], 173 ± 18.6 µM; at AIRE–PHD1 D312A [5], more than 500 µM; at AIRE–PHD1 WT [6], 6.5 ± 0.2 µM. Further, the Kd at AIRE–PHD1 D297A [7] was 147 ± 6.1 µM; on AIRE–PHD1 D312A [8] it was more than 714 µM.
On to “histone H3 N-terminal peptide H3K4me2 (NMR, fluorescence, ITC)”, for which the dissociation constant Kd with AIRE–PHD1 wild type [1] is more than 500 µM; with AIRE–PHD1 wild type [2], 714 µM.
In the case of “histone H3 N-terminal peptide H3K4me0 (NMR, fluorescence, ITC)”, the maximum average chemical shift change in the experiment with AIRE–PHD1 wild type [9] was 0.9 p.p.m.
